pIC50: −log10 of the molar value. The source made the active and inactive calls. The rule behind the calls is not given here.
Key:
[1] = target: T1, N-acylethanolamine-hydrolyzing acid amidase (Homo sapiens) (UniProt Q02083); experiment: Inhibition of human recombinant NAAA expressed in human HEK293 cells assessed as conversion of [1,2-14C]palmitoylethanolamine to [1,2-14C]ethanolamine at 50 uM by liquid scintillation counting; assay type: cell-based
T1 sequence (whole entry): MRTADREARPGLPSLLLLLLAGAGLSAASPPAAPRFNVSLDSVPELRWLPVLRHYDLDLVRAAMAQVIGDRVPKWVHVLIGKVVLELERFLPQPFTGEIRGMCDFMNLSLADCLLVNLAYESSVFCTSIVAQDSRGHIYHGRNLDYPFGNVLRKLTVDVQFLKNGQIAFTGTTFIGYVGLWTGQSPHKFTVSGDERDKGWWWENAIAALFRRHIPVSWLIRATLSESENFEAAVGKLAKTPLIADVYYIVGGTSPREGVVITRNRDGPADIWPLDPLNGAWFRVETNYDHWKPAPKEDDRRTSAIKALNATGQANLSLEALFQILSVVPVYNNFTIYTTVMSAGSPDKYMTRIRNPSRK

[2] = target: T2, N-acylethanolamine-hydrolyzing acid amidase (Homo sapiens, UniProt Q02083); experiment: Inhibition of NAAA
T2 sequence (Q02083 whole entry): T1 sequence (whole entry)

[3] = target: T2, N-acylethanolamine-hydrolyzing acid amidase; experiment: Inhibition of human recombinant NAAA expressed in human HEK293 cells assessed as conversion of [1,2-14C]palmitoylethanolamine to [1,2-14C]ethanolamine by liquid scintillation counting
[4] = target: Peroxisome proliferator-activated receptor (Homo sapiens) (UniProt P37231+Q07869+Q03181); experiment: Inhibition of PPAR in intact human HEK293 cells assessed as N-oleoylethanolamine level by LC-APCI-MS analysis; assay type: cell-based
Procedure, shortened: (§1)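 Intact HEK-NAAA cells (HEK-293 stably overexpressing human NAAA) were treated. Cellular PEA, AEA, OEA and 2-arachidonoylglycerol were quantified by isotope-dilution liquid chromatography–mass spectrometry and expressed as pmol/mg lipid.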

[5] = target: Cannabinoid receptor 1 (Homo sapiens) (UniProt P21554); experiment: Inhibition of CB1 receptor in intact human HEK293 cells assessed as 2-arachidonoylglycerol level by LC-APCI-MS analysis; assay type: cell-based; procedure, shortened: as §1
[6] = target: T3, Fatty-acid amide hydrolase 1 (Homo sapiens) (UniProt O00519); experiment: Inhibition of FAAH in human intact HEK293 assessed as anandamide level by LC-APCI-MS analysis; assay type: cell-based; procedure, shortened: as §1
T3 sequence (whole entry): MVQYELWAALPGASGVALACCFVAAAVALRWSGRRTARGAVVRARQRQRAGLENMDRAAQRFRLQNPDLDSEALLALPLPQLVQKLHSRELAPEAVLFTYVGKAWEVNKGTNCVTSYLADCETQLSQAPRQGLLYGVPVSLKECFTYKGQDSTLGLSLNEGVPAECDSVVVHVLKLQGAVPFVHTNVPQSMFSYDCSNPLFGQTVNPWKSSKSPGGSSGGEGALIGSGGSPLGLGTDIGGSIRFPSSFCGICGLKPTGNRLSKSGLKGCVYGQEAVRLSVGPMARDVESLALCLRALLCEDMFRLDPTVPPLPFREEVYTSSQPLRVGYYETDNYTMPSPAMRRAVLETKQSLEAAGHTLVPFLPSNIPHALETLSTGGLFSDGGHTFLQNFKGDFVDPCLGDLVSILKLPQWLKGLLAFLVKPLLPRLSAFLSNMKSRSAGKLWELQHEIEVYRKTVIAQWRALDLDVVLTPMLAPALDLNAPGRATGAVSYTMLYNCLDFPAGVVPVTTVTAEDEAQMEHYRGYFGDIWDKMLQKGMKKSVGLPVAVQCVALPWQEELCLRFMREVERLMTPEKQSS

[7] = target: Cannabinoid receptor 2 (Homo sapiens) (UniProt P34972); experiment: Displacement of [3H]CP-55940 from human recombinant CB2 receptor expressed in HEK293 cells up to 50 uM after 90 mins; assay type: cell-based
[8] = target: Transient receptor potential cation channel subfamily V member 1 (Homo sapiens) (UniProt Q8NER1); experiment: Inhibition of human TRPV1 expressed in HEK293 cells up to 50 uM; assay type: cell-based
[9] = target: T1, N-acylethanolamine-hydrolyzing acid amidase (Homo sapiens); experiment: Competitive inhibition of human recombinant NAAA expressed in human HEK293 cells assessed as conversion of [1,2-14C]palmitoylethanolamine to [1,2-14C]ethanolamine by Lineweaver-Burke plot analysis; assay type: cell-based
[10] = target: T1, N-acylethanolamine-hydrolyzing acid amidase (Homo sapiens); experiment: Inhibition of NAAH in human intact HEK293 assessed as N-palmitoylethanolamine level by LC-APCI-MS analysis; assay type: cell-based; procedure, shortened: as §1
[11] = target: T3, Fatty-acid amide hydrolase 1 (Homo sapiens); experiment: Inhibition of FAAH up to 50 uM
[12] = target: Cannabinoid receptor 1 (Homo sapiens) (UniProt P21554); experiment: Displacement of [3H]CP-55940 from human recombinant CB1 receptor expressed in HEK293 cells up to 50 uM after 90 mins; assay type: cell-based

| inhibition [1] | SMILES | further results |
| --- | --- | --- |
| inactive | CCCCCCCCCCCCCCCC(=O)Oc1ccc(OC)cc1 | – |
| inactive | CCCCCCCCCCCCCCCC(=O)NN1CCN(c2ccc(F)cc2)CC1 | – |
| inactive | CCCCCCCCCCCCCCCCOC(=O)c1ccc(OC)cc1 | – |
| inactive | CCCCCCCCCCCCCCCCOC(=O)NC1CCCCC1 | – |
| 25% | CCCCCCCCCCCCCCC(=O)OC1CCCC1 | – |
| 4% | CCCCCCCCCCCCCCCCNC(=O)c1ccc([N+](=O)[O-])cc1 | – |
| inactive | CCCCCCCCCCCCCCCCC(=O)OC1CCCC1 | – |
| inactive | CCCCCCCCCCCCCCCC(=O)NN1CCN(c2ccc(Cl)cc2)CC1 | – |
| 8% | CCCCCCCCCCCCCCCCNC(=O)C1CCCC1 | – |
| inactive | CCCCCCCCCCCCCCCCC(=O)OC1CCCCC1 | – |
| inactive | CCCCCCCCCCCCCCCC(=O)Nc1ccc(OC)cc1 | – |
| 18% | CCCCCCCCCCCCCCCC(=O)OC1CCCCC1 | – |

More lines, now with the values behind:

| SMILES | inhibition [1] | further results |
| --- | --- | --- |
| CCCCCCCCCCCCCCCC(=O)Nc1ccc([N+](=O)[O-])cc1 | 15% | – |
| CCCCCCCCCCCCCCCC(=O)NN1CCN(c2ccc(C)c(C)c2)CC1 | inactive | – |
| CCCCCCCCCCCCCCCCC(=O)OC1CCC1 | inactive | – |
| CCCCCCCCCCCCCCCC(=O)NCCc1cc(OC)cc(OC)c1 | inactive | – |
| CCCCCCCCCCCCCCC(=O)OC1CCC1 | 29% | – |
| CCCCCCCCCCCCCCCCOC(=O)c1ccc([N+](=O)[O-])cc1 | 26% | – |
| CCCCCCCCCCCCCCCC(=O)NCCc1ccc(OC)cc1 | inactive | – |
| CCCCCCCCCCCCCCCCOC(=O)CC [HEXADECYLPROPIONATE] | – | pIC50 [2]: 4.27 |
| CCCCCCCCCCCCCCCCNC(=O)c1ccc(OC)cc1 | inactive | – |
| CCCCCCCCCCCCCCCNC(=O)c1ccccc1 | – | pIC50 [2]: 5.08 |
| CCCCCCCCCCCCCCCNC(=O)C1CCCCC1 [CYCLOHEXANECARBOXYLIC ACID PENTADECYLAMIDE] | – | pIC50 [3]: 4.77 |
| CCCCCCCCCCCCCCCC(=O)OC1CCC1 | 41% | – |
| CCCCCCCCCCCCCCCC(=O)NC1CCN(Cc2ccccc2)CC1 | inactive | – |
| CCCCCCCCCCCCCCCNC(=O)CCO | – | pIC50 [2]: 4.49 |
| CCCCCCCCCCCCCCCCOC(=O)C1CCCC1 | 17% | – |
| CCCCCCCCCCCCCCC(=O)OC1CCCCC1 | 28% | – |
| CCCCCCCCCCCCCCCC(=O)NN1CCN(c2cc(C)ccc2C)CC1 | inactive | – |
| CCCCCCCCCCCCCCCC(=O)OC1CCCC1 [CYCLOPENTYL PALMITATE] | 85% | Activity [4]: inactive; Activity [5]: inactive; Activity [6]: inactive; Activity [7]: inactive; Activity [8]: inactive; Activity [9]: Active; pIC50 [3]: 5.00; Activity [10]: Active; Activity [11]: inactive; Activity [12]: inactive |
| CCCCCCCCCCCCCCCCOC(=O)Nc1ccc(OC)cc1 | inactive | – |

Reference: ChEMBL document CHEMBL1158500, “Synthesis and biological evaluation of new potential inhibitors of N-acylethanolamine hydrolyzing acid amidase” (Bioorg Med Chem Lett, 2010)
